# Laboratory results taken from ChEMBL document CHEMBL4196006, “Aryl thiosemicarbazones for the treatment of trypanosomatidic infections” (Eur J Med Chem, 2018).
# Activity calls are given as the source filed them. The calls are words filed in the database; no cut-off is given here.
# What was measured:
# Leishmania infantum [1] = assay: Antileishmanial activity against Leishmania infantum amastigote form assessed as parasite growth inhibition at 50 uM after 72 hrs by steady-Glo reagent based assay relative to control; type: functional
# Method in brief: (§1)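 Intramacrophage L. infantum amastigotes in THP-1-derived macrophages, tested at 50 μM or in dose-response. Plates held 72 h at 37 °C, 5% CO2. Medium was replaced by PBS, macrophages lysed, and parasites read by Steady-Glo luminescence. High-content imaging gave host cell number, infection ratio (infected/total cells) and parasites per infected cell. Values are means of at least two independent experiments.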
# Leishmania infantum [2] = assay: Antileishmanial activity against Leishmania infantum amastigote form after 72 hrs by steady-Glo reagent based assay; type: functional, organism-based; method in brief: as §1
# Trypanosoma brucei [3] = assay: Potentiation of methotrexate-induced antitrypanosomal activity against Trypanosoma brucei Lister 427 bloodstream form at 10 uM after 72 hrs by resazurin dye-based assay relative to control; type: functional
# Trypanosoma brucei [4] = assay: Potentiation of methotrexate-induced antitrypanosomal activity against Trypanosoma brucei Lister 427 bloodstream form assessed as dose reduction index for compound at EC50 after 72 hrs by resazurin dye-based assay; type: functional
# CYP2C19 = CYP2C19 (Homo sapiens, UniProt P33261); assay: Inhibition of human microsomal CYP2C19 expressed in baculovirus infected BTI-TN-5B1-4 cells at 10 uM incubated for 30 mins by luciferase assay relative to control; type: ADME
# Sequence of CYP2C19 (P33261 whole entry): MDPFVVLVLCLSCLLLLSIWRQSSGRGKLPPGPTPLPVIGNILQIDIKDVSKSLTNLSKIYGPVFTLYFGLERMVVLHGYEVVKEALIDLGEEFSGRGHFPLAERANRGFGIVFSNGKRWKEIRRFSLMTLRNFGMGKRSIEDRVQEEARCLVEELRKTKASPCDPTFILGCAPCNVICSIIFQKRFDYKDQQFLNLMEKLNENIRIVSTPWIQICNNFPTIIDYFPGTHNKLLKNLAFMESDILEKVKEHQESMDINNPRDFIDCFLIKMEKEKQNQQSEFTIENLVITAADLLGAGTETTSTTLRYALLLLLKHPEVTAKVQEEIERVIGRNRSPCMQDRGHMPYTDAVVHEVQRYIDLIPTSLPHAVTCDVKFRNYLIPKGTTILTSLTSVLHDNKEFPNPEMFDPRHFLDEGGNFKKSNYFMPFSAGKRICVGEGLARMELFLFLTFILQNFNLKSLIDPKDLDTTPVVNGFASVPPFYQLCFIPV
# Method in brief: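 CYP1A2, 2C9, 2C19, 2D6 and 3A4 in microsomes from baculovirus-infected insect cells, each with a P450-Glo luminogenic substrate. Inhibition read as loss of light; single-point at 10 μM, triplicate.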
# [5] = Cytotoxicity against human THP1 cells assessed as decrease in viable cells after 72 hrs by MTT assay; type: cell-based, THP-1; conditions: THP1 cells
# Method in brief: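 THP-1-derived macrophages exposed to compounds for 72 h, tested at 100 μM or in dose-response; viability read by MTT colorimetric assay.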
# [6] = Selectivity index, ratio of CC50 for human THP1 cells to EC50 for Leishmania infantum amastigote form; type: toxicity; conditions: read-out: Ratio CC50/EC50
# Method in brief: (§2)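 Selectivity index = CC50 in the human host or cytotoxicity cell line divided by parasite EC50.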
# [7] = Selectivity index, ratio of CC50 for human U2OS cells to EC50 for Trypanosoma cruzi amastigote form; type: toxicity; conditions: read-out: Ratio CC50/EC50; method in brief: as §2
# [8] = target: T1, Pteridine reductase, putative (Trypanosoma brucei) (UniProt Q581W1); assay: Inhibition of Trypanosoma brucei PTR1 at 50 uM using H2B as substrate in presence of NADPH by photometric analysis relative to control
# T1 sequence (whole entry): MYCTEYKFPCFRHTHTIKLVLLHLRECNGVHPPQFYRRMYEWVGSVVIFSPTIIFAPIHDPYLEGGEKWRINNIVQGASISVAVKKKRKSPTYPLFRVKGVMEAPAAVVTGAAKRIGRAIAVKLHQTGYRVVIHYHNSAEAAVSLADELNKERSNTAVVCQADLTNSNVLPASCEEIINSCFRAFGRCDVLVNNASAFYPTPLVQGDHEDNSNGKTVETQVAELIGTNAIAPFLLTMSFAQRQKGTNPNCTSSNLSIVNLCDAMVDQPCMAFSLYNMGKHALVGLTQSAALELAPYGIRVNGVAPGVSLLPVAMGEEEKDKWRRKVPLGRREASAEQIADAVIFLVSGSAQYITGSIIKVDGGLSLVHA
# Trypanosoma brucei [9] = assay: Antitrypanosomal activity against Trypanosoma brucei Lister 427 bloodstream form at 30:1 methotrexate to test compound ratio after 72 hrs by resazurin dye-based assay; type: functional, organism-based; conditions: Lister 427, 72 h
# [10] = Cytotoxicity against human U2OS cells assessed as decrease in viable cells after 72 hrs by cell number count in anti-T. cruzi high content imaging assay; conditions: U2OS cells
# Trypanosoma brucei [11] = assay: Antitrypanosomal activity against Trypanosoma brucei Lister 427 bloodstream form at 6:1 methotrexate to test compound ratio after 72 hrs by resazurin dye-based assay; type: functional, organism-based; conditions: Lister 427, 72 h
# [12] = Selectivity ratio of EC50 for Trypanosoma cruzi amastigote form to EC50 for Trypanosoma brucei Lister 427 bloodstream form; type: functional
SMILES,inhibition of growth at 50 µM (Leishmania infantum [1]; read-out: GI),EC50 (Leishmania infantum [2]),Activity (Trypanosoma brucei [3]),Activity_index (Trypanosoma brucei [4]),"inhibition at 0.5 h, 10 µM (CYP2C19)",CC50 at 72 h [5],selectivity ratio [6],selectivity ratio [7],inhibition [8],EC50 (Trypanosoma brucei [9]),CC50 at 72 h [10],growth inhibition (GI) (Leishmania infantum [1]),EC50 (Trypanosoma brucei [11]),Ratio EC50 [12]
NC(=S)N/N=C/c1ccc(OCc2ccc(Cl)c(Cl)c2)cc1,80.5%,6.14 µM,99.67%,3.84,10.4%,82 µM,13,55,0.36%,0.11 µM,72 µM,,,
COc1ccc(-c2cccc(/C=N/NC(N)=S)c2)cc1OC,,,99.67%,7.94,22.2%,,,,3.09%,,,inactive,0.59 µM,4
